Screening results (PubChem)
This is a sample that favours compounds with a hit; in the whole collection about 3.1% have one here.
SENP8 block-1 = SENP8 protease inhibitors, primary screen, biochemical, luminescence. purified SENP8, Z-RLRGG-aminoluciferin cleavage. Sentrin-specific protease 8 (Homo sapiens), Q96LD8. AID 2540, 2010. 330,000 compounds, 1.2% hits. inhibition, % at 10 µM; in the data active means inhibition above about 50%
Apaf-1 inh = inhibitors of human Apaf-1 apoptosome, primary screen, biochemical, DEVD-Rh110 fluorescence, uHTS; 330,000 compounds, 0.71% hits; inhibition, % at 20 µM; AID 489030, 2010; Apoptotic protease-activating factor 1 (Homo sapiens), O14727; reconstituted apoptosome caspase-3 activity; active means inhibition of at least 40% at 20 µM;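 further: plate controls were DMSO wells for no effect and DEVD-CHO caspase inhibitor wells for full effect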
Target sequence (O14727 whole entry, looked up): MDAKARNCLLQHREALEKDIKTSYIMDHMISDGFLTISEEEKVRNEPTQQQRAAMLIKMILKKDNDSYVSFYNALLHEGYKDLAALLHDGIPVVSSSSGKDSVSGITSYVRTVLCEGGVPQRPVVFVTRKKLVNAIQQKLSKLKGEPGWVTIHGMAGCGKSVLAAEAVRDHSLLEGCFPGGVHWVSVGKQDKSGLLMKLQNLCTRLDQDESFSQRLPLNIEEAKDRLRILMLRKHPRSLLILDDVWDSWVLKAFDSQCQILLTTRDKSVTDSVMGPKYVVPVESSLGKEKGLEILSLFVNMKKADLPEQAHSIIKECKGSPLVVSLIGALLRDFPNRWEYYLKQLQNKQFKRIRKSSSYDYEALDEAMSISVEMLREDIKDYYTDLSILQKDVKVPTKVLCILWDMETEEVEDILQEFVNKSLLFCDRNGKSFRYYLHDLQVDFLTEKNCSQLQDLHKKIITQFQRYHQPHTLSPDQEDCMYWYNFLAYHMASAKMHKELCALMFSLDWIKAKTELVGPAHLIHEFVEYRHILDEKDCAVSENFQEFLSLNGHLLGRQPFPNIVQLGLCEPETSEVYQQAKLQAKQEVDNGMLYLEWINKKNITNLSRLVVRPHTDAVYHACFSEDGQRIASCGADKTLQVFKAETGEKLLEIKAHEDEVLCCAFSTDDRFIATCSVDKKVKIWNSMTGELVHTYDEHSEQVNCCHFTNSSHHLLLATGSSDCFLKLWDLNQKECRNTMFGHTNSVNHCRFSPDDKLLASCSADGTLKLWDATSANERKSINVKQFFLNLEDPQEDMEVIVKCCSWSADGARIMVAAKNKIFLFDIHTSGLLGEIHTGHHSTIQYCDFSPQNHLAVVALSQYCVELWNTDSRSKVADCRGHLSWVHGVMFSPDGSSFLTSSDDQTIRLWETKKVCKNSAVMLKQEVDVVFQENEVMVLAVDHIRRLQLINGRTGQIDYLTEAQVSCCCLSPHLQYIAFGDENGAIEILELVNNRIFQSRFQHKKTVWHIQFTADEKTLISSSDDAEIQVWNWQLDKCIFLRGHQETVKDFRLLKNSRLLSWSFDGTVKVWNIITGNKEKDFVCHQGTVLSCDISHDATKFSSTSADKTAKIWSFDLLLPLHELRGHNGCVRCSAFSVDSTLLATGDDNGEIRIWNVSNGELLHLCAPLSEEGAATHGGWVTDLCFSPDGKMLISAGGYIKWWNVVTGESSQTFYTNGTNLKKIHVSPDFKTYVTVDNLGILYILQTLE
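Material: cell-free apoptosome with Apaf-1, procaspase-3 and caspase-9; Buffer or medium: Hepes pH 7.5 with detergent and BSA; Reagent: cytochrome c trigger plus (Z-DEVD)2-Rh110 caspase-3 substrate; Times: compound with Apaf-1, dATP, procaspase-3 30 min, then 50 min reaction, room temperature; Technique: Rh110 fluorescence intensity.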
SENP7 inh = SENP7 protease inhibitors, primary screen, biochemical, luminescence, uHTS | 330,000 compounds, 1.5% hits | inhibition, % at 5 µM | AID 434973, 2010 | Sentrin-specific protease 7 (Homo sapiens), Q9BQF6 | recombinant SENP7, Z-RLRGG-aminoluciferin luminescence, 40 min;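 active means inhibition above about 50% at the single test dose, limit read from the data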;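 further: plate controls were DMSO with enzyme for no effect and no enzyme buffer wells for full effect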
SENP6 inh = SENP6 protease inhibitors, primary screen, biochemical, luminescence, uHTS. Sentrin-specific protease 6 (Homo sapiens), Q9GZR1. Recombinant SENP6 catalytic domain, aminoluciferin luminescence. inhibition, % at 10 µM. 330,000 compounds, 1.8% hits. AID 2599, 2010;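 active means inhibition above about 50% at the single tested dose, limit read from the data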;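 further: plate controls were DMSO wells with enzyme for no effect and DMSO wells lacking enzyme for full effect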
SENP8 block-2 = human SENP8 protease inhibitors, primary screen, biochemical, fluorescence, Nedd8 protein substrate, uHTS. inhibition, % at 20 µM. Sentrin-specific protease 8 (Homo sapiens), Q96LD8. 360,000 compounds, 0.64% hits. recombinant SENP8. AID 602440, 2012; in the data active means inhibition mostly above about 40%, no sharp cut-off; inactive means mostly below about 27%
UBC13 polyUb = UBC13 polyubiquitin chain formation inhibitors, primary screen, biochemical, TR-FRET, uHTS. inhibition, % at 20 µM. 330,000 compounds, 0.47% hits. Ubiquitin-conjugating enzyme E2 N (Homo sapiens), P61088. AID 485273, 2010; in the data active means inhibition above about 45%, passing the limit was not always enough
SENP8 conf = SENP8 protease inhibitors, retest, confirmation, biochemical, luminescence, single concentration; shares compounds with SENP7 inh; inhibition, % at 12.5 µM; 6,200 compounds, 40% hits; Recombinant SENP8, Z-RLRGG-aminoluciferin luminescence, 60 min;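 active means mean inhibition across replicates above about 50%, limit read from the data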
SENP6 confirm = SENP6 protease inhibitors, confirmation, biochemical, luminescence, single concentration; recombinant SENP6, Z-RLRGG-aminoluciferin luminescence; shares compounds with SENP7 inh; 6,200 compounds, 58% hits; inhibition, % at 12.5 µM; AID 488915, 2010
SENP7 conf = SENP7 protease inhibitors, retest, confirmation, biochemical, luminescence, single concentration | shares compounds with SENP7 inh | recombinant SENP7, Z-RLRGG-aminoluciferin luminescence, 40 min | inhibition, % at 12.5 µM | 6,200 compounds, 69% hits | AID 488917, 2010
Casp3 SENP sel = caspase-3 protease inhibitors, confirmation, selectivity assay for SENP inhibitor project, biochemical, single concentration | shares compounds with SENP7 inh | purified caspase-3, Z-DEVD-aminoluciferin luminescence, 60 min | inhibition, % at 12.5 µM | 6,200 compounds, 60% hits | AID 488918, 2010;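 active means mean inhibition above about 50%, limit read from the data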;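 further: plate controls were enzyme with DMSO for no effect and wells without caspase-3 for full effect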
SENP luc ctr = luminescence interference (SENP counter-screen); shares compounds with SENP7 inh; Pre-incubated SENP8/Z-RLRGG-aminoluciferin, luciferase luminescence interference; inhibition, % at 12.5 µM; 6,200 compounds, 39% hits;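 active means mean inhibition above about 50% when retested at one dose, limit read from the data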;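 further: plate controls were DMSO wells with completed reaction for no effect and substrate without enzyme for full effect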
Active calls of the source: *.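 How the source made its calls, unless noted: active means mean inhibition above about 50% in the one-dose retest (limit read from the data); inactive means the rest.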

Screening CC(NC(=O)Cc1ccccc1)c1ccccc1 (stereo not drawn) returned SENP8 block-1 8, Apaf-1 inh -1, SENP7 inh -2, SENP6 inh -2, SENP8 block-2 7 and UBC13 polyUb 3.
`CSCCC(c1nc2ccccc2[nH]1)n1c(=O)c(-c2ccco2)nc2ccccc21` (stereo not drawn) gave SENP8 block-2 -390.
Screening O=S(=O)(Nc1nc(-c2sccc2Cl)cs1)c1cc(Cl)ccc1Cl returned SENP8 block-1 10, Apaf-1 inh 37, SENP7 inh 3, SENP6 inh 74*, SENP8 block-2 37, UBC13 polyUb -27, SENP8 conf 9, SENP6 confirm 15, SENP7 conf 5, Casp3 SENP sel 6 and SENP luc ctr 11.
For C/C(=N\Nc1ccc([N+](=O)[O-])cc1)c1ccc(-n2nncc2C)cc1 the results were SENP8 block-1 -5, Apaf-1 inh 7, SENP7 inh -10, SENP6 inh -2, SENP8 block-2 -190 and UBC13 polyUb -44.
COc1cc(/C=C2/C(=N)N3C(=NC2=O)SN=C3S(C)(=O)=O)ccc1OC(=O)c1ccco1 was read as SENP8 block-1 19, Apaf-1 inh -1, SENP7 inh 15, SENP6 inh 25, SENP8 block-2 -13 and UBC13 polyUb -24.
O=C(Nc1cccc2nsnc12)c1ccc2c(c1)OCCO2 was read as SENP8 block-1 66*, Apaf-1 inh 0, SENP7 inh -20, SENP6 inh 77*, SENP8 block-2 -273, UBC13 polyUb 1, SENP8 conf 11, SENP6 confirm 83*, SENP7 conf 98*, Casp3 SENP sel 88* and SENP luc ctr 27.
COc1cccc(/C=N/NC(=O)c2ccccc2NC(=O)c2ccco2)c1OC was read as SENP8 block-1 -7, Apaf-1 inh 9, SENP7 inh 0, SENP6 inh -13, SENP8 block-2 -48 and UBC13 polyUb 3.
Screening CSc1ccc(C(O)c2ncc(-c3ccccc3Cl)[nH]2)cc1 (stereo not drawn) returned SENP8 block-2 16.
For O=C(N/N=C/c1ccccc1Cl)c1cccc(F)c1 the results were SENP8 block-1 53*, Apaf-1 inh -8, SENP7 inh 72*, SENP6 inh 69*, SENP8 block-2 15, UBC13 polyUb 19, SENP8 conf 4, SENP6 confirm 70*, SENP7 conf 92*, Casp3 SENP sel 76* and SENP luc ctr 68*.
For O=C(Oc1ccccc1)c1ccc(NC(=O)c2ccco2)cc1 the results were SENP8 block-1 66*, Apaf-1 inh 18, SENP7 inh 91*, SENP6 inh 7, SENP8 block-2 5, UBC13 polyUb -10, SENP8 conf 33, SENP6 confirm 66*, SENP7 conf 85*, Casp3 SENP sel 78* and SENP luc ctr 36.
Cc1ccc(-c2nnc(-c3cccc(Br)c3)o2)cc1 was read as SENP8 block-1 37, Apaf-1 inh 13, SENP7 inh 60*, SENP6 inh 74*, SENP8 block-2 7, UBC13 polyUb -2, SENP8 conf 24, SENP6 confirm 21, SENP7 conf 26, Casp3 SENP sel 15 and SENP luc ctr 5.
For COC(=O)c1ccc2nc(-c3ccco3)c(Cc3ccccc3)n2c1 the results were SENP8 block-2 -379.
For CCOC(=O)N/N=C/c1c(C)nn(-c2ccccc2Cl)c1Cl the results were SENP8 block-1 -4, Apaf-1 inh 0, SENP7 inh 6, SENP6 inh -7, SENP8 block-2 12 and UBC13 polyUb 1.
For O=C(Nc1cccnc1Cl)c1cc2ccccc2o1 the results were SENP8 block-1 50, Apaf-1 inh 1, SENP7 inh 63*, SENP6 inh 70*, SENP8 block-2 14, UBC13 polyUb -8, SENP8 conf 60*, SENP6 confirm 61*, SENP7 conf 89*, Casp3 SENP sel 81* and SENP luc ctr 72*.
For CC(=O)N1CCN(C(c2ccccc2)c2nnnn2C(C)(C)C)CC1 (stereo not drawn) the results were SENP8 block-2 11.
Screening Brc1ccc2nc(-c3c[nH]c4ccccc34)cn2c1 returned SENP8 block-1 79*, Apaf-1 inh 4, SENP7 inh 24, SENP6 inh 81*, SENP8 block-2 -157, UBC13 polyUb 20, SENP8 conf 49, SENP6 confirm 90*, SENP7 conf 97*, Casp3 SENP sel 68* and SENP luc ctr 90*.
CCN(CC)C(=O)c1cn(C)c(=O)c2cc(OC)c(OC)cc12 was read as SENP8 block-1 -4, Apaf-1 inh -3, SENP7 inh 1, SENP6 inh -2, SENP8 block-2 10 and UBC13 polyUb -2.
OCCc1ccc(NCCc2cccs2)cc1 was read as SENP8 block-2 5.
Screening COc1cccc(Nc2nc(-c3ccc(O)cc3)cs2)c1 returned SENP8 block-1 0, Apaf-1 inh -6, SENP7 inh -2, SENP6 inh 36, SENP8 block-2 -40 and UBC13 polyUb 10.
Screening Cc1ccccc1N=Nc1c(C)[nH]n(C(N)=S)c1=O returned SENP8 block-1 60*, Apaf-1 inh 6, SENP7 inh 40, SENP6 inh 82*, SENP8 block-2 8, UBC13 polyUb -27, SENP8 conf 2, SENP6 confirm 34, SENP7 conf 37, Casp3 SENP sel 49 and SENP luc ctr 10.
CCC(=O)Nc1cc2nn(-c3ccc(C)cc3)nc2cc1C was read as SENP8 block-1 4, Apaf-1 inh 0, SENP7 inh 51*, SENP6 inh -14, SENP8 block-2 -404, UBC13 polyUb -7, SENP8 conf 11, SENP6 confirm 7, SENP7 conf 11, Casp3 SENP sel 8 and SENP luc ctr -2.
